Measurements taken from ChEMBL document CHEMBL1122273, “5-sulfamoylorthanilic acids, a sulfonamide series with salidiuretic activity” (J Med Chem, 1983).
“And” between values parts separate entries of the source, which are not always exact repeats. Identical values can stand only once. The source made the active and inactive calls. The rule behind the calls is not given here.

How the values were obtained:
Rattus norvegicus [1] = organism: Rattus norvegicus; test: Saluretic activity in the rat measured as concentration of Na+ in urine; assay type: functional
Outline: (§1)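 Rats deprived of food 24 h, water ad libitum, dosed 50 mg/kg by stomach tube as suspension in 2% starch, no extra water load. Groups of three in diuresis funnels; urine over first 5 h collected. Na⁺ and K⁺ by flame photometry, Cl⁻ argentometrically; expressed as mequiv/kg.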

Canis familiaris [2] = test: Saluretic activity in the dog measured as concentration of K+ in urinary excretion (2 animals/dose) at (dose mg/Kg, po); assay type: functional, Canis lupus familiaris, Urine
Outline: (§2)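 Male beagles trained to rest on a table and to accept stomach tube and catheter. Food withdrawn 24 h before, tap water ad libitum. Bladder emptied by catheter, then 20 mL/kg tap water by stomach tube. Catheterized hourly up to 8 h with 4 mL/kg water orally each time; first 2 h urine served as control. Oral dosing after second catheterization. Pooled 1–6 h urine; Na⁺/K⁺ by flame photometry, Cl⁻ argentometrically.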

Canis familiaris [3] = test: Diuretic activity in the dog (2 animals/dose) at (dose 1.56 mg/Kg), when administered perorally; assay type: functional, Canis lupus familiaris, Urine
Outline: (§3)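 Trained male beagles, fasted 24 h with tap water ad libitum. Bladder emptied by catheter, then 20 mL/kg tap water by stomach tube, with 4 mL/kg water at each hourly catheterization up to 8 h. The first 2 h of urine served as control. Oral dosing came after the second catheterization, and 1–6 h urine was pooled. Na⁺ and K⁺ were measured by flame photometry, Cl⁻ argentometrically, in mequiv/kg.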

Rattus norvegicus [4] = organism: Rattus norvegicus; test: Diuretic activity in the rats, determined by a modified Lipschitz test; assay type: functional, Urine
Outline: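 Modified Lipschitz test: rats deprived of water 24 h, grouped in threes of similar weight in diuresis funnels. Oral dose of 50 mg/kg, suspended in 2% starch solution, by stomach tube.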

Canis familiaris [5] = test: It is the ratio, measured as saluretic activity in the dog as concentration of Na+ in urinary excretion (dose mg/Kg, po) to that of K; assay type: functional, Canis lupus familiaris, Urine; outline: as §3
Canis familiaris [6] = test: It is the ratio, measured as saluretic activity in the dog as concentration of Cl- in urinary excretion (dose mg/Kg, po) to that of (Na++K+); assay type: functional, Canis lupus familiaris, Urine; outline: as §3
Canis familiaris [7] = test: Diuretic activity in the dog (2 animals/dose) at (dose 12.5 mg/Kg), when administered perorally; assay type: functional, Canis lupus familiaris, Urine; outline: as §3
Rattus norvegicus [8] = organism: Rattus norvegicus; test: Saluretic activity in the rat measured as concentration of chloride in urine; assay type: functional; outline: as §1
Rattus norvegicus [9] = organism: Rattus norvegicus; test: Saluretic activity in the rat measured as concentration of K+ in urine; assay type: functional; outline: as §1
Canis familiaris [10] = test: Saluretic activity in the dog measured as concentration of Na+ in urinary excretion (2 animals/dose) at (dose 1.56 mg/Kg, perorally); assay type: functional, Canis lupus familiaris, Urine; outline: as §2
Canis familiaris [11] = test: Saluretic activity on the basis of the 1.56 mg/Kg perorally dog assay; Compound is found to be highly active.; assay type: functional, organism-based; conditions: Canis lupus familiaris; outline: as §2
Canis familiaris [12] = test: Saluretic activity in the dog measured as concentration of Cl- in urinary excretion (2 animals/dose) at (dose 1.56 mg/Kg, perorally); assay type: functional, Canis lupus familiaris, Urine
Outline: (§4)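 Male beagles trained to the procedures, food withdrawn 24 h before, tap water ad libitum. Bladder emptied by catheter, then 20 mL/kg tap water by stomach tube, plus 4 mL/kg orally at each hourly catheterization up to 8 h. The first 2 h of urine served as control. Compound given orally after the second catheterization. Urine from 1–6 h post-dose pooled; Na⁺ and K⁺ by flame photometry, Cl⁻ argentometrically, in mequiv/kg.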

Rattus norvegicus [13] = test: Saluretic activity on the basis of the 50 mg/kg perorally rat assay; Compound is found to be moderately active; assay type: functional, organism-based; set-up: dose 50 mg/kg; outline: as §1
[14] = It is the ratio, measured as saluretic activity in the dog as concentration of Na+ in urinary excretion (dose 1.56 mg/Kg, perorally) to that of K; assay type: functional, Urine; outline: as §3
Canis familiaris [15] = test: Saluretic activity in the dog measured as concentration of K+ in urinary excretion (2 animals/dose) at (dose 1.56 mg/Kg, perorally); assay type: functional, Canis lupus familiaris, Urine; outline: as §4
[16] = It is the ratio, measured as saluretic activity in the dog as concentration of Cl- in urinary excretion (dose 1.56 mg/Kg, perorally) to that of (Na+)+(K+); assay type: functional, Urine; outline: as §3
[17] = It is the ratio, measured as saluretic activity in the dog as concentration of Cl- in urinary excretion (dose 1.56 mg/Kg, po) to that of (Na++K+); assay type: functional, Urine; outline: as §3
Canis familiaris [18] = test: Diuretic activity in the dog (2 animals/dose) at (dose 0.4 mg/Kg), when administered perorally; assay type: functional, Canis lupus familiaris, Urine; outline: as §3
[19] = It is the ratio, measured as saluretic activity in the dog as concentration of Na+ in urinary excretion (dose 6.25 mg/Kg, po) to that of K; assay type: functional, Urine; outline: as §3
Canis familiaris [20] = test: Diuretic activity in the dog (2 animals/dose) at (dose 0.1 mg/Kg), when administered perorally; assay type: functional, Canis lupus familiaris, Urine; outline: as §3
[21] = It is the ratio, measured as saluretic activity in the dog as concentration of Cl- in urinary excretion (dose 0.1 mg/Kg, po) to that of (Na++K+); assay type: functional, Urine; outline: as §3
Canis familiaris [22] = test: Diuretic activity in the dog (2 animals/dose) at (dose 6.25 mg/Kg), when administered perorally; assay type: functional, Canis lupus familiaris, Urine; outline: as §3
Canis familiaris [23] = test: Saluretic activity in the dog measured as concentration of K+ in urinary excretion (2 animals/dose) at (dose 6.25 mg/Kg, po); assay type: functional, Canis lupus familiaris, Urine; outline: as §2
[24] = It is the ratio, measured as saluretic activity in the dog as concentration of Na+ in urinary excretion (dose 0.4 mg/Kg, po) to that of K; assay type: functional, Urine; outline: as §3
Canis familiaris [25] = test: Saluretic activity in the dog measured as concentration of Na+ in urinary excretion (2 animals/dose) at (dose 6.25 mg/Kg, po); assay type: functional, Canis lupus familiaris, Urine; outline: as §2
Rattus norvegicus [26] = test: Salidiuretic activity on the basis of the 50 mg/kg po rat assay; compound was highly active; assay type: functional, organism-based; set-up: dose 50 mg/kg; conditions: Urine
Canis familiaris [27] = test: Salidiuretic activity on the basis of the 1.56 mg/Kg po dog assay; compound was highly active; assay type: functional, organism-based; conditions: Canis lupus familiaris; Urine
Canis familiaris [28] = test: Saluretic activity in the dog measured as concentration of Na+ in urinary excretion (2 animals/dose) at (dose 1.56 mg/Kg, po); assay type: functional, Canis lupus familiaris, Urine; outline: as §2
[29] = It is the ratio, measured as saluretic activity in the dog as concentration of Cl- in urinary excretion (dose 6.25 mg/Kg, po) to that of (Na++K+); assay type: functional, Urine; outline: as §3
Canis familiaris [30] = test: Saluretic activity in the dog measured as concentration of Na+ in urinary excretion (2 animals/dose) at (dose 0.4 mg/Kg, po); assay type: functional, Canis lupus familiaris, Urine; outline: as §2
Canis familiaris [31] = test: Saluretic activity in the dog measured as concentration of Na+ in urinary excretion (2 animals/dose) at (dose 0.1 mg/Kg, po); assay type: functional, Canis lupus familiaris, Urine; outline: as §2
Canis familiaris [32] = test: Saluretic activity in the dog measured as concentration of K+ in urinary excretion (2 animals/dose) at (dose 0.1 mg/Kg, po); assay type: functional, Canis lupus familiaris, Urine; outline: as §4
Canis familiaris [33] = test: Saluretic activity in the dog measured as concentration of Cl - in urinary excretion (2 animals/dose) at (dose 1.56 mg/Kg, po); assay type: functional, Canis lupus familiaris, Urine; outline: as §4
Canis familiaris [34] = test: Saluretic activity in the dog measured as concentration of K+ in urinary excretion (2 animals/dose) at (dose 1.56 mg/Kg, po); assay type: functional, Canis lupus familiaris, Urine; outline: as §2
Canis familiaris [35] = test: It is the ratio, measured as saluretic activity in the dog as concentration of Na+ in urinary excretion (dose 1.56 mg/Kg, po) to that of K; assay type: functional, Canis lupus familiaris, Urine; outline: as §3
Canis familiaris [36] = test: Saluretic activity in the dog measured as concentration of Cl - in urinary excretion (2 animals/dose) at (dose 6.25 mg/Kg, po); assay type: functional, Canis lupus familiaris, Urine; outline: as §4
Canis familiaris [37] = test: Saluretic activity in the dog measured as concentration of K+ in urinary excretion (2 animals/dose) at (dose 0.4 mg/Kg, po); assay type: functional, Canis lupus familiaris, Urine; outline: as §4
Canis familiaris [38] = test: Saluretic activity in the dog measured as concentration of Cl - in urinary excretion (2 animals/dose) at (dose 0.1 mg/Kg, po); assay type: functional, Canis lupus familiaris, Urine; outline: as §4
Canis familiaris [39] = test: Saluretic activity in the dog measured as concentration of Cl - in urinary excretion (2 animals/dose) at (dose 0.4 mg/Kg, po); assay type: functional, Canis lupus familiaris, Urine; outline: as §4
[40] = It is the ratio, measured as saluretic activity in the dog as concentration of Na+ in urinary excretion (dose 0.1 mg/Kg, po) to that of K; assay type: functional, Urine; outline: as §3
[41] = It is the ratio, measured as saluretic activity in the dog as concentration of Cl- in urinary excretion (dose 0.4 mg/Kg, po) to that of (Na++K+); assay type: functional, Urine; outline: as §3

## NS(=O)(=O)c1cc(S(=O)(=O)[O-])c(NCc2ccco2)cc1Nc1ccccc1.[Na+]
Rattus norvegicus [1]
  Saluretic activity: 0.6 m equiv 5hr-1 kg-1
Canis familiaris [2]
  Saluretic activity: 0.18 m equiv 6hr-1 kg-1 and 0.45 m equiv 6hr-1 kg-1
Canis familiaris [3]
  Diuretic activity: 32.3 ml kg-1 6hr-1
Rattus norvegicus [4]
  Diuretic activity: 0.6 mL/kg
Canis familiaris [5]
  Saluretic activity: 2.1 and 5
Canis familiaris [6]
  Saluretic activity: 1 and 1.1
Canis familiaris [7]
  Diuretic activity: 49.4 ml kg-1 6hr-1
Rattus norvegicus [8]
  Saluretic activity: 1.1 m equiv 5hr-1 kg-1
Rattus norvegicus [9]
  Saluretic activity: 0.7 m equiv 5hr-1 kg-1

## NCc1cccs1.NS(=O)(=O)c1cc(S(=O)(=O)O)c(NCc2cccs2)cc1Cl
Canis familiaris [10]
  Saluretic activity: 2.33 m equiv 6hr-1 kg-1
Canis familiaris [11]
  Saldiuretic activity: Active
Canis familiaris [12]
  Saldiuretic activity: 2.76 m equiv 6hr-1 kg-1
Rattus norvegicus [1]
  Saluretic activity: 2.7 m equiv 5hr-1 kg-1
Rattus norvegicus [13]
  Saldiuretic activity: Weak activity
Canis familiaris [3]
  Diuretic activity: 44.5 ml kg-1 6hr-1
[14]
  Ratio: 4.2
Canis familiaris [15]
  Saluretic activity: 0.55 m equiv 6hr-1 kg-1
Rattus norvegicus [4]
  Diuretic activity: 1 mL/kg
[16]
  Ratio: 0.95
Rattus norvegicus [8]
  Saluretic activity: 3.3 m equiv 5hr-1 kg-1
Rattus norvegicus [9]
  Saluretic activity: 1.7 m equiv 5hr-1 kg-1

## NS(=O)(=O)c1cc(S(=O)(=O)[O-])c(NCc2ccco2)cc1S(=O)(=O)C1CCCCC1.[Na+]
[17]
  Ratio: 0.95
Canis familiaris [18]
  Diuretic activity: 59 ml kg-1 6hr-1
[19]
  Ratio: 4.7
Canis familiaris [20]
  Diuretic activity: 44.7 ml kg-1 6hr-1
Rattus norvegicus [1]
  Saluretic activity: 8.2 m equiv 5hr-1 kg-1
[21]
  Ratio: 1
Canis familiaris [22]
  Diuretic activity: 73.5 ml kg-1 6hr-1
Canis familiaris [23]
  Saldiuretic activity: 1.16 m equiv 6hr-1 kg-1
[24]
  Ratio: 4.5
Canis familiaris [3]
  Diuretic activity: 66.7 ml kg-1 6hr-1
Canis familiaris [25]
  Saluretic activity: 5.5 m equiv 6hr-1 kg-1
Rattus norvegicus [26]
  Saldiuretic activity: Active
Canis familiaris [27]
  Saldiuretic activity: Active
Canis familiaris [28]
  Saluretic activity: 5.38 m equiv 6hr-1 kg-1
[29]
  Ratio: 1
Canis familiaris [30]
  Saluretic activity: 3.71 m equiv 6hr-1 kg-1
Canis familiaris [31]
  Saluretic activity: 1.95 m equiv 6hr-1 kg-1
Canis familiaris [32]
  Saldiuretic activity: 0.53 m equiv 6hr-1 kg-1
Canis familiaris [33]
  Saldiuretic activity: 6.15 m equiv 6hr-1 kg-1
Rattus norvegicus [4]
  Diuretic activity: 2.8 mL/kg
Canis familiaris [34]
  Saldiuretic activity: 1.14 m equiv 6hr-1 kg-1
Canis familiaris [35]
  Ratio: 4.7
Canis familiaris [36]
  Saldiuretic activity: 6.83 m equiv 6hr-1 kg-1
Canis familiaris [37]
  Saluretic activity: 0.82 m equiv 6hr-1 kg-1
Canis familiaris [38]
  Saldiuretic activity: 2.49 m equiv 6hr-1 kg-1
Canis familiaris [39]
  Saldiuretic activity: 4.43 m equiv 6hr-1 kg-1
[40]
  Ratio: 3.7
Rattus norvegicus [8]
  Saluretic activity: 9.1 m equiv 5hr-1 kg-1
Rattus norvegicus [9]
  Saluretic activity: 2.3 m equiv 5hr-1 kg-1
[41]
  Ratio: 1
